Test results: ChEMBL document CHEMBL1156119 (J Med Chem, 2009)
Active and inactive are the calls of the source. The rule behind the calls is not given here.

Experiments:
[1] = test system: SMB; assay: Antiprion activity against Scrapie prion protein-mediated scrapie in mouse SMB cells assessed as remaining PrP-Sc level at 20 uM after 5 days by Bradford assay relative to control; type: cell-based
Outline: (§1)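 SMB scrapie-infected mouse cells, non-neuronal, in medium 199 with 10% newborn calf and 5% fetal calf serum, seeded at 3 × 10⁴ cells/well and attached for 24 h. Compound DMSO stocks were diluted via HBSS into medium and applied for 5 days. Lysates of ~30-40 μg protein/well were dot-blotted, digested with proteinase K at 75 μg mL⁻¹ (1 h, 37 °C) and denatured in 1.8 M guanidine thiocyanate. Read-out was %PrP^Sc versus DMSO-only control, in triplicate.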

[2] = test system: SMB; assay: Antiprion activity against Scrapie prion protein-mediated scrapie in mouse SMB cells assessed as remaining PrP-Sc level at 10 uM after 5 days by Bradford assay relative to control; type: cell-based; outline: as §1
[3] = Antiprion activity against Scrapie prion protein-mediated scrapie in mouse SMB cells assessed as remaining PrP-Sc level after 5 days by Bradford assay; type: cell-based; settings: 120 h
Outline: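 Same SMB dot-blot protocol with 5-day exposure. Compounds were rescreened over a range of concentrations to fit an EC₅₀ from dose-response curves. Each determination was run in triplicate, in at least two independent experiments. PrP^Sc was measured relative to an untreated DMSO-only control.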

[4] = test system: SMB; assay: Antiprion activity against Scrapie prion protein-mediated scrapie in mouse SMB cells assessed as remaining PrP-Sc level at 1 uM after 5 days by Bradford assay relative to control; type: cell-based
Outline: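 Compound DMSO stocks were diluted via HBSS into medium and applied for 5 days. Lysates of ~30-40 μg protein/well were dot-blotted, digested with proteinase K at 75 μg mL⁻¹ (1 h, 37 °C) and denatured in 1.8 M guanidine thiocyanate. Read-out was %PrP^Sc versus DMSO-only control, in triplicate.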

[5] = target: Major prion protein (Mus musculus) (UniProt P04925); assay: Binding affinity to mouse PrP up to 40 uM by surface plasmon resonance assay
[6] = target: Major prion protein (Homo sapiens) (UniProt P04156); assay: Binding affinity to human PrP up to 40 uM by surface plasmon resonance assay
[7] = Cytotoxicity against mouse SMB cells at 20 uM after 5 days by MTT assay; type: cell-based; settings: 120 h
Outline: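 SMB cells were seeded at 3 × 10⁴ cells/well and attached for 24 h. Compound was added from DMSO stock diluted through HBSS into the medium, and cells were exposed for 5 days. Viability was read by MTT assay following the standard reagent protocol.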

Chain of Major prion protein (Mus musculus) (P04925 whole entry): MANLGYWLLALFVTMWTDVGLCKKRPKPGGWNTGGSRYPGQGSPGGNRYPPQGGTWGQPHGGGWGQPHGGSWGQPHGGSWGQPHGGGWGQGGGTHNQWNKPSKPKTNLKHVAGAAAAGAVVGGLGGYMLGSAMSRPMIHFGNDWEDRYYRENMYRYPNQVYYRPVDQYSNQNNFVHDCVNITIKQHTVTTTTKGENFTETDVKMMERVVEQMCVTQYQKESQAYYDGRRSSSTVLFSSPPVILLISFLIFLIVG

Cc1[nH]c2ccccc2c1C(=O)C(=O)Nc1cccc(C#N)c1
Remaining PrP-Sc level [1]: 78.5%

Cc1csc(NC(=O)C(=O)c2c[nH]c3ccccc23)n1
Remaining PrP-Sc level [2]: 105%

CCc1cccc(NC(=O)C(=O)c2c(C)[nH]c3ccccc23)c1
Remaining PrP-Sc level [1]: 78.8%

Cc1ccccc1NC(=O)C(=O)c1c[nH]c2ccccc12
Remaining PrP-Sc level [1]: 93.8%

O=C(Nc1ccc(Cl)cc1)C(=O)c1c[nH]c2ccccc12
EC50 [3]: 65 nM
Activity [4]: 5.9%

Cc1[nH]c2ccccc2c1C(=O)C(=O)Nc1cccc(Oc2ccccc2)c1
Remaining PrP-Sc level [2]: 103%

Cc1[nH]c2ccccc2c1C(=O)C(=O)Nc1ccccc1
Remaining PrP-Sc level [2]: 41.6%

O=C(NCc1ccco1)C(=O)c1c[nH]c2ccccc12
Remaining PrP-Sc level [1]: 95.2%

Cc1ccc(NC(=O)C(=O)c2c[nH]c3ccccc23)cc1
EC50 [3]: 130 nM
Activity [4]: 4.1%

COc1cc(NC(=O)C(=O)c2cn(C)c3ccccc23)ncn1
Remaining PrP-Sc level [2]: 86.4%

O=C(Nc1cccc(CO)c1)C(=O)c1c[nH]c2ccccc12
EC50 [3]: 14800 nM
Remaining PrP-Sc level [2]: 17.6%

CCOc1ccc(CNC(=O)C(=O)c2c[nH]c3ccccc23)cc1
EC50 [3]: 60 nM
Activity [4]: 6.5%

O=C(Nc1cc(F)c(F)c(F)c1)C(=O)c1c[nH]c2ccccc12
Remaining PrP-Sc level [1]: 62.5%

O=C(Nc1ccc(F)c(F)c1)C(=O)c1c[nH]c2ccccc12
EC50 [3]: 320 nM
Activity [4]: 1.4%

COc1ccc(NC(=O)C(=O)c2cn(C)c3ccccc23)cc1
EC50 [3]: 68 nM
Activity [4]: 11.6%

O=C(Nc1ccc(F)cc1)C(=O)c1c[nH]c2ccccc12
EC50 [3]: 64 nM
Activity [4]: 10.3%

O=C(Nc1ccc(-c2cnco2)cc1)C(=O)c1c[nH]c2ccccc12
EC50 [3]: 19 nM
Activity [4]: 16.8%

CC(=O)c1cccc(NC(=O)C(=O)c2cn(C)c3ccccc23)c1
Remaining PrP-Sc level [1]: 157%

O=C(Nc1ccccc1)C(=O)c1c[nH]c2ccccc12
Activity [5]: inactive
EC50 [3]: 320 nM
Activity [6]: inactive
Activity [4]: 19.5%

COc1cccc(NC(=O)C(=O)c2c(C)[nH]c3ccccc23)c1
Remaining PrP-Sc level [1]: 133%

Cc1[nH]c2ccccc2c1C(=O)C(=O)Nc1ccc(O)cc1
Remaining PrP-Sc level [1]: 83.1%

C=CCNC(=O)C(=O)c1c[nH]c2ccccc12
Remaining PrP-Sc level [1]: 158%

O=C(Nc1cccc2c(O)cccc12)C(=O)c1c[nH]c2ccccc12
Remaining PrP-Sc level [1]: 101%

Cc1[nH]c2ccccc2c1C(=O)C(=O)Nc1cnc2ccccc2c1
Activity [7]: Toxic
Remaining PrP-Sc level [1]: 87.6%

Cn1cc(C(=O)C(=O)Nc2ccccc2)c2ccccc21
EC50 [3]: 6900 nM
Remaining PrP-Sc level [1]: 81.4%

COc1cccc(CNC(=O)C(=O)c2c[nH]c3ccccc23)c1
Remaining PrP-Sc level [1]: 104%

CC(=O)c1cccc(NC(=O)C(=O)c2c(C)[nH]c3ccccc23)c1
Remaining PrP-Sc level [1]: 84.4%

O=C(NCc1cccnc1)C(=O)c1c[nH]c2ccccc12
Remaining PrP-Sc level [1]: 107%

CCc1cccc(NC(=O)C(=O)c2c[nH]c3ccccc23)c1
EC50 [3]: 12100 nM
Remaining PrP-Sc level [2]: 37.9%

Cc1[nH]c2ccccc2c1C(=O)C(=O)NCc1ccco1
Activity [7]: Toxic
Remaining PrP-Sc level [1]: 83%

COc1ccc(NC(=O)C(=O)c2c(C)[nH]c3ccccc23)cc1
Remaining PrP-Sc level [1]: 72.4%

O=C(Nc1ccccc1Cl)C(=O)c1c[nH]c2ccccc12
Remaining PrP-Sc level [1]: 85.4%

COc1cc(NC(=O)C(=O)c2c(C)[nH]c3ccccc23)ncn1
Remaining PrP-Sc level [1]: 69.7%

Cc1ccc(NC(=O)C(=O)c2c[nH]c3ccccc23)cc1C
EC50 [3]: 1200 nM
Activity [4]: 48.7%

Cc1cccc(NC(=O)C(=O)c2c[nH]c3ccccc23)c1
EC50 [3]: 6350 nM
Remaining PrP-Sc level [2]: 21.7%

O=C(Nc1ccc(OC(F)(F)F)cc1)C(=O)c1c[nH]c2ccccc12
EC50 [3]: 380 nM
Activity [4]: 6.7%

Cc1[nH]c2ccccc2c1C(=O)C(=O)Nc1cccc(CO)c1
Remaining PrP-Sc level [1]: 80.8%

COc1cc(NC(=O)C(=O)c2c[nH]c3ccccc23)cc(OC)c1OC
Remaining PrP-Sc level [1]: 143%

CCc1cccc(NC(=O)C(=O)c2cn(C)c3ccccc23)c1
Remaining PrP-Sc level [1]: 132%

O=C(Nc1cccc(O)c1)C(=O)c1c[nH]c2ccccc12
EC50 [3]: 820 nM
Activity [4]: 52.4%

Cn1cc(C(=O)C(=O)NCc2cccnc2)c2ccccc21
Remaining PrP-Sc level [2]: 117%

CSc1ccc(CNC(=O)C(=O)c2c[nH]c3ccccc23)cc1
EC50 [3]: 40 nM
Activity [4]: 5.6%

O=C(Nc1ccc(-n2cccc2)cc1)C(=O)c1c[nH]c2ccccc12
EC50 [3]: 6 nM
Activity [4]: 17.1%

COc1ccc(CNC(=O)C(=O)c2c[nH]c3ccccc23)cc1
Remaining PrP-Sc level [1]: 104%

O=C(Nc1cccc(-c2cnco2)c1)C(=O)c1c[nH]c2ccccc12
EC50 [3]: 530 nM
Remaining PrP-Sc level [2]: 16.8%

Cc1[nH]c2ccccc2c1C(=O)C(=O)Nc1cccc(F)c1
Remaining PrP-Sc level [1]: 64%

COc1cc(NC(=O)C(=O)c2c[nH]c3ccccc23)ncn1
EC50 [3]: 680 nM
Activity [4]: 23%

Cn1cc(C(=O)C(=O)Nc2cccc(C#N)c2)c2ccccc21
Activity [7]: Toxic
Remaining PrP-Sc level [1]: 91.2%

Cn1cc(C(=O)C(=O)Nc2ccc(O)cc2)c2ccccc21
EC50 [3]: 3770 nM
Remaining PrP-Sc level [2]: 47.3%

O=C(Nc1ccc(C(F)(F)F)cc1)C(=O)c1c[nH]c2ccccc12
EC50 [3]: 290 nM
Activity [4]: 6.1%

COc1cccc(NC(=O)C(=O)c2cn(C)c3ccccc23)c1
EC50 [3]: 4730 nM
Remaining PrP-Sc level [1]: 61.8%

CC(=O)c1cccc(NC(=O)C(=O)c2c[nH]c3ccccc23)c1
Remaining PrP-Sc level [2]: 98.8%

O=C(C(=O)N1CCCCC1)c1c[nH]c2ccccc12
Remaining PrP-Sc level [1]: 112%

CN(C)c1ccc(NC(=O)C(=O)c2c[nH]c3ccccc23)cc1
EC50 [3]: 26 nM
Activity [4]: 7.2%

CCCCNC(=O)C(=O)c1cn(C)c2ccccc12
Remaining PrP-Sc level [1]: 124%

O=C(NCc1ccccc1)C(=O)c1c[nH]c2ccccc12
Remaining PrP-Sc level [1]: 90%

O=C(NCc1ccc(Oc2ccccc2)cc1)C(=O)c1c[nH]c2ccccc12
EC50 [3]: 1030 nM
Remaining PrP-Sc level [2]: 17.5%

Cn1cc(C(=O)C(=O)NCc2ccco2)c2ccccc21
Remaining PrP-Sc level [1]: 109%

Cn1cc(C(=O)C(=O)Nc2cccc(Oc3ccccc3)c2)c2ccccc21
Activity [7]: Toxic
Remaining PrP-Sc level [2]: 169%

Cn1cc(C(=O)C(=O)Nc2cnc3ccccc3c2)c2ccccc21
Activity [7]: Toxic
Remaining PrP-Sc level [1]: 102%

O=C(NC1CCCCC1)C(=O)c1c[nH]c2ccccc12
Remaining PrP-Sc level [1]: 83.1%

O=C(Nc1cccnc1)C(=O)c1c[nH]c2ccccc12
EC50 [3]: 1660 nM
Remaining PrP-Sc level [2]: 8%

Cc1[nH]c2ccccc2c1C(=O)C(=O)Nc1cccc2c(O)cccc12
Activity [7]: Toxic

CCCCNC(=O)C(=O)c1c[nH]c2ccccc12
Remaining PrP-Sc level [1]: 80.8%

Cc1[nH]c2ccccc2c1C(=O)C(=O)NC1CCCCC1
Activity [7]: Toxic
Remaining PrP-Sc level [1]: 102%

Cn1cc(C(=O)C(=O)Nc2cccc(CO)c2)c2ccccc21
Remaining PrP-Sc level [1]: 137%

COc1ccc(CNC(=O)C(=O)c2c[nH]c3ccccc23)cc1OC
EC50 [3]: 520 nM
Activity [4]: 19.3%

COc1ccc(NC(=O)C(=O)c2c[nH]c3ccccc23)cn1
EC50 [3]: 120 nM
Activity [4]: 4.9%

O=C(C(=O)N1CCOCC1)c1c[nH]c2ccccc12
Remaining PrP-Sc level [1]: 80.3%

O=C(Nc1ccc(-n2cccn2)cc1)C(=O)c1c[nH]c2ccccc12
EC50 [3]: 1 nM
Activity [4]: 7%

N#Cc1cccc(NC(=O)C(=O)c2c[nH]c3ccccc23)c1
Remaining PrP-Sc level [1]: 70.1%

O=C(Nc1cccc(Cl)c1)C(=O)c1c[nH]c2ccccc12
EC50 [3]: 1510 nM
Remaining PrP-Sc level [2]: 40%

Cn1cc(C(=O)C(=O)Nc2cccc(F)c2)c2ccccc21
Remaining PrP-Sc level [1]: 11.6%

Cn1cc(C(=O)C(=O)NCc2ccccc2)c2ccccc21
Remaining PrP-Sc level [2]: 148%

O=C(Nc1cccc(Oc2ccccc2)c1)C(=O)c1c[nH]c2ccccc12
Remaining PrP-Sc level [1]: 98.3%

Cn1cc(C(=O)C(=O)Nc2cccc3c(O)cccc23)c2ccccc21
Remaining PrP-Sc level [1]: 114%

O=C(Nc1cccc2ccc(O)cc12)C(=O)c1c[nH]c2ccccc12
Remaining PrP-Sc level [1]: 115%

COc1cc(NC(=O)C(=O)c2c[nH]c3ccccc23)cc(OC)c1
Remaining PrP-Sc level [1]: 75.4%

COc1ccccc1NC(=O)C(=O)c1c[nH]c2ccccc12
Activity [7]: Toxic
Remaining PrP-Sc level [2]: 140%

Cc1[nH]c2ccccc2c1C(=O)C(=O)NCc1cccnc1
Remaining PrP-Sc level [1]: 73.7%

Cc1[nH]c2ccccc2c1C(=O)C(=O)N1CCOCC1
Remaining PrP-Sc level [1]: 81.9%

Cc1[nH]c2ccccc2c1C(=O)C(=O)Nc1cccc2ccccc12
Remaining PrP-Sc level [1]: 96.3%

Cn1cc(C(=O)C(=O)N2CCOCC2)c2ccccc21
Remaining PrP-Sc level [1]: 100%

Cn1cc(C(=O)C(=O)N2CCCCC2)c2ccccc21
Activity [7]: Toxic
Remaining PrP-Sc level [2]: 131%

O=C(Nc1cccc2ccccc12)C(=O)c1c[nH]c2ccccc12
Remaining PrP-Sc level [1]: 135%

Cn1cc(C(=O)C(=O)Nc2cccc3ccccc23)c2ccccc21
Remaining PrP-Sc level [1]: 121%
